Test results: ChEMBL document CHEMBL1145084, “Polymer-assisted solution-phase library synthesis and crystal structure of alpha-ketothiazoles as tissue factor VIIa inhibitors” (J Med Chem, 2003)
pIC50: −log10 of the molar value.

Key:
[1] = biological target: T1, Coagulation factor VII (Homo sapiens, UniProt P08709); test: Inhibitory activity against tissue coagulation factor VII.
T1 sequence (P08709 whole entry): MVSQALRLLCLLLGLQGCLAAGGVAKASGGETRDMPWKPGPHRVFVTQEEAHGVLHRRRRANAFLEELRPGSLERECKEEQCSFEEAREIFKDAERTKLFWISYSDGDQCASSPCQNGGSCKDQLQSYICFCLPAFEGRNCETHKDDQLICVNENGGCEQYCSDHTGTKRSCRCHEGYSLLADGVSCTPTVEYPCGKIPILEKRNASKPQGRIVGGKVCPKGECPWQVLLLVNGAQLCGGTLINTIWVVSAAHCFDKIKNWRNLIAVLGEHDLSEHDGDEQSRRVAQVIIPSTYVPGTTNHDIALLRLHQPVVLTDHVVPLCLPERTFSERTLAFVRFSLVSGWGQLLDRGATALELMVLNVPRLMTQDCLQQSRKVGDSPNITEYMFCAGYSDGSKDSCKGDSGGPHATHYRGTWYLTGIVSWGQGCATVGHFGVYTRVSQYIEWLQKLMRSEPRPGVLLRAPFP
In short: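 Complex of recombinant soluble tissue factor (100 nM) and recombinant human Factor VIIa (2 nM). Substrate N-methylsulfonyl-D-Phe-Gly-Arg-p-nitroaniline at 0.4 mM in 5 mM CaCl2, 50 mM Tris-HCl pH 8.0, 100 mM NaCl, 0.1% BSA. Background A405 read first; after 60 min at room temperature, hydrolysis rate read at 405 nm. Duplicates at seven concentrations; IC50 is the duplicate average.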

[2] = biological target: Prothrombin (Homo sapiens, UniProt P00734); test: Inhibitory activity against thrombin (IIa).
In short: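 Human thrombin (0.28 nM) with H-D-Phe-Pip-Arg-p-nitroaniline (0.06 mM) in 50 mM Tris-HCl pH 8.0, 100 mM NaCl, 0.1% BSA. Immediate background read at 405 nm, then 60 min at room temperature before measuring p-nitroaniline release rate at 405 nm. Seven concentrations in duplicate; % inhibition versus control; IC50 by four-parameter logistic regression.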

[3] = biological target: Thrombin and coagulation factor VII (Homo sapiens) (UniProt P00734+P08709); test: Selectivity for coagulation factor VIIa over thrombin IIa.; assay type: protein assay
[4] = biological target: Coagulation factor X (Homo sapiens, UniProt P00742); test: Inhibitory activity against coagulation factor X.
In short: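 Human Factor Xa (0.3 nM) with chromogenic substrate S-2765 (0.15 mM) in 50 mM Tris-HCl pH 8.0, 100 mM NaCl, 0.1% BSA. A405 background read taken at once, then 60 min at room temperature, then p-nitroaniline release rate at 405 nm. Duplicates at seven concentrations; % inhibition versus control; IC50 from four-parameter logistic fit, averaged over the duplicates.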

Sequence of Coagulation factor X (P00742 41-179 limits assumed): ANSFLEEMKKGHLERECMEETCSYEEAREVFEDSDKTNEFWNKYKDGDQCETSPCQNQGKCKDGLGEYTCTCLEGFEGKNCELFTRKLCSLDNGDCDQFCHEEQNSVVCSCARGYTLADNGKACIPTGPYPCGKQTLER
Sequence of Coagulation factor X (P00742 235-488 limits assumed): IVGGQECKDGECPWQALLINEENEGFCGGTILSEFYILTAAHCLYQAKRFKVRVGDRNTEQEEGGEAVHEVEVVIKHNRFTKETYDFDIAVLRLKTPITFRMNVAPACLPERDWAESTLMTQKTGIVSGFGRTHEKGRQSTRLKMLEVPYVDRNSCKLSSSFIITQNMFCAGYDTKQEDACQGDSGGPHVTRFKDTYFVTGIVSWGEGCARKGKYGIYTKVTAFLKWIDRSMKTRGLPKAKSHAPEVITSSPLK

pIC50 [1] | pIC50 [2] | Selectivity [3] | pIC50 [4] | Compound
5.48 | 4.62 | 7 | 5.57 | N=C(N)NCCC[C@H](NC(=O)[C@H](CC1CCCCC1)NC(=O)[C@@H](Cc1ccccc1)NS(=O)(=O)Cc1ccccc1)C(=O)c1nccs1
5.82 | 5.00 | 6 | 6.51 | N=C(N)NCCC[C@H](NC(=O)[C@H](COCc1ccccc1)NC(=O)[C@@H](Cc1ccccc1)NS(=O)(=O)Cc1ccccc1)C(=O)c1nccs1
5.89 | 5.13 | 6 | 6.24 | Cc1ccc(C[C@H](NC(=O)[C@@H](Cc2ccccc2)NS(=O)(=O)Cc2ccccc2)C(=O)N[C@@H](CCCN=C(N)N)C(=O)c2nccs2)cc1
6.09 | 5.04 | 11 | 5.67 | N=C(N)NCCC[C@H](NC(=O)[C@H](CC1CC1)NC(=O)[C@@H](Cc1ccccc1)NS(=O)(=O)Cc1ccccc1)C(=O)c1nccs1
6.96 | 7.40 | 0.4 | 6.62 | N=C(N)NCCC[C@H](NC(=O)[C@H](CO)NC(=O)[C@@H](Cc1ccccc1)NS(=O)(=O)Cc1ccccc1)C(=O)c1nccs1
 |  | 71 |  | Cc1cccc(C[C@H](NC(=O)[C@@H](Cc2ccccc2)NS(=O)(=O)Cc2ccccc2)C(=O)N[C@@H](CCCN=C(N)N)C(=O)c2nccs2)c1
 |  | 106 |  | N=C(N)NCCC[C@H](NC(=O)[C@H](Cc1cccc(C(F)(F)F)c1)NC(=O)[C@@H](Cc1ccccc1)NS(=O)(=O)Cc1ccccc1)C(=O)c1nccs1
6.30 | 4.81 | 3 | 6.82 | N=C(N)NCCC[C@H](NC(=O)[C@H](Cc1csc2ccccc12)NC(=O)[C@@H](Cc1ccccc1)NS(=O)(=O)Cc1ccccc1)C(=O)c1nccs1
 |  | 147 |  | N#Cc1ccc(C[C@H](NC(=O)[C@@H](Cc2ccccc2)NS(=O)(=O)Cc2ccccc2)C(=O)N[C@@H](CCCNC(=N)N)C(=O)c2nccs2)cc1
5.71 | 5.62 | 1 | 6.11 | N=C(N)NCCC[C@H](NC(=O)[C@H](Cc1ccc2ccccc2c1)NC(=O)[C@@H](Cc1ccccc1)NS(=O)(=O)Cc1ccccc1)C(=O)c1nccs1
 |  | > 333 |  | N=C(N)NCCC[C@H](NC(=O)[C@H](Cc1ccccc1F)NC(=O)[C@@H](Cc1ccccc1)NS(=O)(=O)Cc1ccccc1)C(=O)c1nccs1
6.15 | 4.55 | 40 | 5.56 | Cc1cccc(C)c1C[C@H](NC(=O)[C@@H](Cc1ccccc1)NS(=O)(=O)Cc1ccccc1)C(=O)N[C@@H](CCCN=C(N)N)C(=O)c1nccs1
4.75 | 4.95 | 1 | 5.50 | N=C(N)NCCC[C@H](NC(=O)[C@H](Cc1ccc(-c2ccccc2)cc1)NC(=O)[C@@H](Cc1ccccc1)NS(=O)(=O)Cc1ccccc1)C(=O)c1nccs1
5.55 | 4.81 |  | 5.77 | CN(C)CCCC[C@H](NC(=O)[C@@H](Cc1ccccc1)NS(=O)(=O)Cc1ccccc1)C(=O)N[C@@H](CCCNC(=N)N)C(=O)c1nccs1
5.74 | 5.77 | 1 | 5.97 | N=C(N)NCCC[C@H](NC(=O)[C@H](Cc1cccc(-c2ccccc2)c1)NC(=O)[C@@H](Cc1ccccc1)NS(=O)(=O)Cc1ccccc1)C(=O)c1nccs1
5.81 | 5.20 | 4 | 6.30 | N=C(N)NCCC[C@H](NC(=O)[C@H](Cc1ccc(I)cc1)NC(=O)[C@@H](Cc1ccccc1)NS(=O)(=O)Cc1ccccc1)C(=O)c1nccs1
6.24 | 5.34 |  | 6.52 | CC(=O)Nc1ccc(C[C@H](NC(=O)[C@@H](Cc2ccccc2)NS(=O)(=O)Cc2ccccc2)C(=O)N[C@@H](CCCNC(=N)N)C(=O)c2nccs2)cc1
 |  | 64 |  | CC[C@@H](C)[C@H](NC(=O)[C@@H](Cc1ccccc1)NS(=O)(=O)Cc1ccccc1)C(=O)N[C@@H](CCCN=C(N)N)C(=O)c1nccs1
5.23 | < 4.52 |  | 5.66 | NC(N)=NCCC[C@H](NC(=O)[C@H](Cc1ccc([N+](=O)[O-])cc1)NC(=O)[C@@H](Cc1ccccc1)NS(=O)(=O)Cc1ccccc1)C(=O)c1nccs1
6.72 | 5.17 | 36 | 6.74 | N=C(N)NCCC[C@H](NC(=O)[C@H](Cc1cc(F)cc(F)c1)NC(=O)[C@@H](Cc1ccccc1)NS(=O)(=O)Cc1ccccc1)C(=O)c1nccs1

pIC50 [1] | pIC50 [2] | Selectivity [3] | pIC50 [4] | Compound
 |  | 75 |  | N=C(N)NCCC[C@H](NC(=O)[C@H](Cc1cccc(F)c1)NC(=O)[C@@H](Cc1ccccc1)NS(=O)(=O)Cc1ccccc1)C(=O)c1nccs1
 |  | > 5 |  | N=C(N)NCCC[C@H](NC(=O)[C@H](Cc1ccc([N+](=O)[O-])cc1)NC(=O)[C@@H](Cc1ccccc1)NS(=O)(=O)Cc1ccccc1)C(=O)c1nccs1
 |  | 0.6 |  | CC(C)(C)C[C@H](NC(=O)[C@@H](Cc1ccccc1)NS(=O)(=O)Cc1ccccc1)C(=O)N[C@@H](CCCN=C(N)N)C(=O)c1nccs1
5.00 | 5.00 | 1 | 5.62 | N=C(N)NCCC[C@H](NC(=O)[C@H](Cc1cn(Cc2ccccc2)cn1)NC(=O)[C@@H](Cc1ccccc1)NS(=O)(=O)Cc1ccccc1)C(=O)c1nccs1
 |  | 8 |  | CC(=O)Nc1ccc(C[C@H](NC(=O)[C@@H](Cc2ccccc2)NS(=O)(=O)Cc2ccccc2)C(=O)N[C@@H](CCCN=C(N)N)C(=O)c2nccs2)cc1
6.05 | 4.98 | 12 | 6.27 | N=C(N)NCCC[C@H](NC(=O)[C@H](CCc1ccccc1)NC(=O)[C@@H](Cc1ccccc1)NS(=O)(=O)Cc1ccccc1)C(=O)c1nccs1
6.77 | 5.50 | 19 | 6.73 | N=C(N)NCCC[C@H](NC(=O)[C@H](Cc1ccc(F)cc1)NC(=O)[C@@H](Cc1ccccc1)NS(=O)(=O)Cc1ccccc1)C(=O)c1nccs1
 |  | 95 |  | N=C(N)NCCC[C@H](NC(=O)[C@H](Cc1ccccc1)NC(=O)[C@@H](Cc1ccccc1)NS(=O)(=O)Cc1ccccc1)C(=O)c1nccs1
6.70 |  |  | 6.60 | N=C(N)NCCC[C@H](NC(=O)[C@H](Cc1cc(F)c(F)c(F)c1)NC(=O)[C@@H](Cc1ccccc1)NS(=O)(=O)Cc1ccccc1)C(=O)c1nccs1
 |  | 90 |  | Cc1ccccc1C[C@H](NC(=O)[C@@H](Cc1ccccc1)NS(=O)(=O)Cc1ccccc1)C(=O)N[C@@H](CCCN=C(N)N)C(=O)c1nccs1
5.50 | 5.30 | 2 | 5.90 | N=C(N)NCCC[C@H](NC(=O)[C@H](CC(=O)OC1CCCCC1)NC(=O)[C@@H](Cc1ccccc1)NS(=O)(=O)Cc1ccccc1)C(=O)c1nccs1
 |  | 5 |  | CN(C)CCCC[C@H](NC(=O)[C@@H](Cc1ccccc1)NS(=O)(=O)Cc1ccccc1)C(=O)N[C@@H](CCCN=C(N)N)C(=O)c1nccs1
 |  | 69 |  | N#CC[C@H](NC(=O)[C@@H](Cc1ccccc1)NS(=O)(=O)Cc1ccccc1)C(=O)N[C@@H](CCCNC(=N)N)C(=O)c1nccs1
5.25 | < 4.52 | > 5 | 5.74 | N=C(N)NCCC[C@H](NC(=O)[C@H](Cc1cccc2ccccc12)NC(=O)[C@@H](Cc1ccccc1)NS(=O)(=O)Cc1ccccc1)C(=O)c1nccs1
 |  | 500 |  | N=C(N)NCCC[C@H](NC(=O)[C@H](Cc1cccnc1)NC(=O)[C@@H](Cc1ccccc1)NS(=O)(=O)Cc1ccccc1)C(=O)c1nccs1
6.12 | 5.50 | 4 | 6.42 | N=C(N)NCCC[C@H](NC(=O)[C@H](Cc1ccc(Br)cc1)NC(=O)[C@@H](Cc1ccccc1)NS(=O)(=O)Cc1ccccc1)C(=O)c1nccs1
 |  | 70 |  | N=C(N)NCCC[C@H](NC(=O)[C@H](Cc1ccc(F)c(F)c1)NC(=O)[C@@H](Cc1ccccc1)NS(=O)(=O)Cc1ccccc1)C(=O)c1nccs1
 |  | 63 |  | N=C(N)NCCC[C@H](NC(=O)[C@H](Cc1cccc(Cl)c1)NC(=O)[C@@H](Cc1ccccc1)NS(=O)(=O)Cc1ccccc1)C(=O)c1nccs1
 |  | 58 |  | N=C(N)NCCC[C@H](NC(=O)[C@H](CC(N)=O)NC(=O)[C@@H](Cc1ccccc1)NS(=O)(=O)Cc1ccccc1)C(=O)c1nccs1
6.15 | 6.36 |  | 5.99 | CC(C)(C)C[C@H](NC(=O)[C@@H](Cc1ccccc1)NS(=O)(=O)Cc1ccccc1)C(=O)N[C@@H](CCCNC(=N)N)C(=O)c1nccs1
